The results in this text go back to ChEMBL document CHEMBL3124928, “Synthesis, antileishmanial activity and docking study of N'-substitutedbenzylidene-2-(6,7-dihydrothieno[3,2-c]pyridin-5(4H)-yl)acetohydrazides” (Bioorg Med Chem Lett, 2014).

One data set relates to Leishmania donovani. The data set is described as follows: Antileishmanial activity against Leishmania donovani NHOM/IN/80/DD8 promastigotes assessed as decrease in parasite growth after 72 hrs by MTT assay. Format: functional, organism-based. Conditions: NHOM/IN/80/DD8, 72 h. The essentials:
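Cultured promastigotes were used, and viability was read by a modified MTT assay, with formazan yield taken as proportional to metabolically active cells. IC50 is the concentration cutting cell growth by 50%, found by graphic interpolation.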
(In general: Tetrazolium dyes change colour on reduction, which living cells bring about.)

The next data set has as its system HeLa. The data set is described as follows: Cytotoxicity against human HeLa cells up to 300 ug/ml after 72 hrs by MTT assay. Format: cell-based.
Another data set has as its system Candida albicans. As to the kind of experiment: Antifungal activity against Candida albicans NCIM 3471 by standard agar method. Format: functional. The essentials:
(§1)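 MIC determined by standard agar method, with dimethyl sulfoxide as solvent control.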

The test system of data set [1] is Staphylococcus aureus. As to the kind of experiment: Antibacterial activity against Staphylococcus aureus NCIM 2901 by standard agar method. Format: functional. In short, it runs like this:
as §1

Data set [2] relates to Pseudomonas aeruginosa. The data set is described as follows: Antibacterial activity against Pseudomonas aeruginosa NCIM 2036 by standard agar method. Format: functional. The essentials:
as §1

The subject of a further data set is Escherichia coli. As to the kind of experiment: Antibacterial activity against Escherichia coli NCIM 2256 by standard agar method. Format: functional. The essentials: as §1
In another data set the test system is Aspergillus niger. As to the kind of experiment: Antifungal activity against Aspergillus niger NCIM 1196 by standard agar method. Format: functional. In short, it runs like this:
as §1

Data set [3] deals with Bacillus subtilis. As to the kind of experiment: Antibacterial activity against Bacillus subtilis NCIM 2063 by standard agar method. Format: functional. The essentials:
as §1

Data set [4] has as its system Bacillus subtilis. As to the kind of experiment: Antibacterial activity against Bacillus subtilis NCIM 2063 up to 300 ug/ml by standard agar method. Format: functional, organism-based.
Data set [5] has as its system Pseudomonas aeruginosa. As to the kind of experiment: Antibacterial activity against Pseudomonas aeruginosa NCIM 2036 up to 300 ug/ml by standard agar method. Format: functional, organism-based.
Data set [6] has as its system Staphylococcus aureus. As to the kind of experiment: Antibacterial activity against Staphylococcus aureus NCIM 2901 up to 300 ug/ml by standard agar method. Format: functional, organism-based.

Each structure is given as a SMILES string. Converted amounts (≈) assume the structure as drawn. The source made the active and inactive calls. No cut-off for these calls is given here.

For `O=C(CN1CCc2sccc2C1)N/N=C/c1ccc(Cl)cc1`, the IC50 (as a rule, the point on the concentration scale where inhibition reaches its midpoint) with Leishmania donovani amounted to 738 µM. Further, the Activity entry in the data set on HeLa was “Non-toxic”. In addition, the MIC – broadly, the lowest concentration that inhibits growth of the organism – against Candida albicans was determined as 100 µg/mL (≈ 300 µM); with Staphylococcus aureus [1], 50 µg/mL (≈ 150 µM); in the data set on Pseudomonas aeruginosa [2], 50 µg/mL (≈ 150 µM); in the data set on Escherichia coli it was 25 µg/mL (≈ 74.9 µM); with Aspergillus niger, 100 µg/mL (≈ 300 µM); in the data set on Bacillus subtilis [3] it was 100 µg/mL (≈ 300 µM).
As to `OC(Cn1cncn1)(Cn1cncn1)c1ccc(F)cc1F` [FLUCONAZOLE], the MIC with Candida albicans is 5 µg/mL (≈ 16.3 µM); in the data set on Aspergillus niger, 10 µg/mL (≈ 32.7 µM).
Take `O=C(CN1CCc2sccc2C1)N/N=C/c1c(Cl)cccc1Cl`: in the data set with Leishmania donovani, the concentration for half-maximal inhibition (IC50) came to 645 µM. Further, the Activity entry in the data set on HeLa is reported as “Non-toxic”. For the same compound, the MIC was found to be 80 µg/mL (≈ 217 µM) in the data set on Candida albicans; 250 µg/mL (≈ 679 µM) in the data set with Staphylococcus aureus [1]; 150 µg/mL (≈ 407 µM) against Pseudomonas aeruginosa [2]; 50 µg/mL (≈ 136 µM) with Escherichia coli; 160 µg/mL (≈ 434 µM) in the data set on Aspergillus niger; 250 µg/mL (≈ 679 µM) with Bacillus subtilis [3].
For the compound `CN(C)c1ccc(/C=N/NC(=O)CN2CCc3sccc3C2)cc1`, in the data set with Leishmania donovani, the IC50 is 274 µM. Further, the Activity entry with HeLa is recorded as “Non-toxic”. Further, the result in the data set with Bacillus subtilis [4] and in the data set on Pseudomonas aeruginosa [5] was inactive. Moreover, the MIC against Candida albicans came out at 40 µg/mL (≈ 117 µM); in the data set on Staphylococcus aureus [1] it was 100 µg/mL (≈ 292 µM); against Escherichia coli, 50 µg/mL (≈ 146 µM); in the data set on Aspergillus niger it was 100 µg/mL (≈ 292 µM).
On to `COc1cccc(N)c1/C=N/NC(=O)CN1CCc2sccc2C1`, for which the IC50 with Leishmania donovani worked out at 722 µM. For the same compound, in the data set with HeLa, the Activity entry is “Non-toxic”. Besides, the outcome with Bacillus subtilis [4] and in the data set with Pseudomonas aeruginosa [5] was inactive. For the same compound, the MIC amounted to 60 µg/mL (≈ 174 µM) against Candida albicans, 275 µg/mL (≈ 798 µM) against Staphylococcus aureus [1], 175 µg/mL (≈ 508 µM) with Escherichia coli and 140 µg/mL (≈ 406 µM) with Aspergillus niger.
Regarding `O=C(O)c1cn(C2CC2)c2cc(N3CCNCC3)c(F)cc2c1=O` [CIPROFLOXACIN], the MIC against Staphylococcus aureus [1] worked out at 50 µg/mL (≈ 151 µM); against Escherichia coli, 25 µg/mL (≈ 75.4 µM).
Take `N#Cc1ccc(/C=N/NC(=O)CN2CCc3sccc3C2)cc1`: in the data set with Leishmania donovani, the IC50 was found to be 694 µM. In addition, the Activity entry in the data set on HeLa is recorded as “Non-toxic”. In addition, the result with Bacillus subtilis [4] was inactive. In addition, the MIC against Candida albicans was found to be 80 µg/mL (≈ 247 µM); in the data set on Staphylococcus aureus [1], 250 µg/mL (≈ 771 µM); in the data set on Pseudomonas aeruginosa [2] it was 150 µg/mL (≈ 462 µM); with Escherichia coli, 100 µg/mL (≈ 308 µM); in the data set on Aspergillus niger, 140 µg/mL (≈ 432 µM).
Regarding `CC1(C)S[C@@H]2[C@H](NC(=O)[C@H](N)c3ccccc3)C(=O)N2[C@H]1C(=O)O` [AMPICILLIN], the MIC against Staphylococcus aureus [1] came to 250 µg/mL (≈ 715 µM); against Pseudomonas aeruginosa [2] it was 100 µg/mL (≈ 286 µM); with Escherichia coli, 100 µg/mL (≈ 286 µM); with Bacillus subtilis [3], 250 µg/mL (≈ 715 µM).
For `O=C(CN1CCc2sccc2C1)N/N=C/c1ccccc1Cl`, the IC50 in the data set on Leishmania donovani was determined as 296 µM. In the data set on HeLa, the Activity result was “Non-toxic”. The MIC with Candida albicans stood at 60 µg/mL (≈ 180 µM); against Staphylococcus aureus [1], 100 µg/mL (≈ 300 µM); against Pseudomonas aeruginosa [2], 125 µg/mL (≈ 374 µM); against Escherichia coli, 25 µg/mL (≈ 74.9 µM); in the data set on Aspergillus niger, 120 µg/mL (≈ 359 µM); against Bacillus subtilis [3], 100 µg/mL (≈ 300 µM).
Take `COc1ccc(OC)c(/C=N/NC(=O)CN2CCc3sccc3C2)c1`: the IC50 with Leishmania donovani is 689 µM. The Activity entry with HeLa is “Non-toxic”. Further, the minimal inhibitory concentration (MIC) came out at 25 µg/mL (≈ 69.6 µM) against Candida albicans; 75 µg/mL (≈ 209 µM) with Staphylococcus aureus [1]; 250 µg/mL (≈ 696 µM) against Pseudomonas aeruginosa [2]; 125 µg/mL (≈ 348 µM) in the data set on Escherichia coli; 150 µg/mL (≈ 417 µM) against Aspergillus niger; 100 µg/mL (≈ 278 µM) in the data set on Bacillus subtilis [3].
`O=C(CN1CCc2sccc2C1)N/N=C/c1ccc(O)c(O)c1`: the IC50 with Leishmania donovani amounted to 672 µM. Also, the Activity result in the data set with HeLa is recorded as “Non-toxic”. In addition, the result with Bacillus subtilis [4] and in the data set with Staphylococcus aureus [6] was inactive. Moreover, the minimal inhibitory concentration (MIC) was determined as 75 µg/mL (≈ 226 µM) with Candida albicans, 150 µg/mL (≈ 453 µM) against Pseudomonas aeruginosa [2], 50 µg/mL (≈ 151 µM) with Escherichia coli and 75 µg/mL (≈ 226 µM) against Aspergillus niger.
For the compound `N=C(N)c1ccc(OCCCCCOc2ccc(C(=N)N)cc2)cc1` [PENTAMIDINE], the IC50 in the data set on Leishmania donovani stood at 16.1 µM.
Take `Clc1ccc(COC(Cn2ccnc2)c2ccc(Cl)cc2Cl)c(Cl)c1` (stereo unspecified) [MICONAZOLE]: the values for the MIC against Candida albicans and with Aspergillus niger were 25 µg/mL (≈ 60.1 µM) and 12.5 µg/mL (≈ 30 µM), respectively.
Take `COc1ccc(/C=N/NC(=O)CN2CCc3sccc3C2)c(OC)c1`: the IC50 with Leishmania donovani was 737 µM. Besides, in the data set on HeLa, the Activity result is “Non-toxic”. Also, the MIC in the data set on Candida albicans was 25 µg/mL (≈ 69.6 µM); against Staphylococcus aureus [1] it was 75 µg/mL (≈ 209 µM); in the data set on Pseudomonas aeruginosa [2], 250 µg/mL (≈ 696 µM); in the data set with Escherichia coli, 125 µg/mL (≈ 348 µM); in the data set with Aspergillus niger, 50 µg/mL (≈ 139 µM); against Bacillus subtilis [3], 100 µg/mL (≈ 278 µM).
As for `COc1ccc(/C=N/NC(=O)CN2CCc3sccc3C2)cc1OC`, the IC50 in the data set with Leishmania donovani was 619 µM. Besides, in the data set on HeLa, the Activity result is listed as “Non-toxic”. Further, the MIC with Candida albicans was found to be 37.5 µg/mL (≈ 104 µM); in the data set on Staphylococcus aureus [1] it was 150 µg/mL (≈ 417 µM); in the data set with Pseudomonas aeruginosa [2], 200 µg/mL (≈ 556 µM); in the data set with Escherichia coli, 150 µg/mL (≈ 417 µM); in the data set with Aspergillus niger, 12.5 µg/mL (≈ 34.8 µM); in the data set on Bacillus subtilis [3], 150 µg/mL (≈ 417 µM).
